Test results: ChEMBL document CHEMBL1152747, “Synthesis, SAR study and biological evaluation of novel pyrazolo[1,5-a]pyrimidin-7-yl phenyl amides as anti-proliferative agents” (Bioorg Med Chem, 2009)
Calls of active or inactive are those of the source. The calls are words filed in the database; no cut-off is given here.

How the values were obtained:
[1] = Antiproliferative activity against p21-/- human 80S14 cells; type: functional, cell-based
HCT-116 = test: Antiproliferative activity against p21+/+ human HCT116 cells; type: functional, cell-based
SW-620 = test: Antiproliferative activity against human SW620 cells; type: functional, cell-based
DLD-1 = test: Antiproliferative activity against human DLD1 cells; type: functional, cell-based
[2] = Plasma concentration in mouse at 50 mg/kg, po after 4 hrs; type: ADME, organism-based; parameters: dose 50 mg/kg, route oral
In short: (§1)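 Nude mice were dosed orally at 50 mg/kg. Blood was sampled at 1 and 4 h, and plasma levels were reported in […].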

LoVo [3] = test: Antiproliferative activity against human LoVo cells; type: functional, cell-based
HT-29 = test: Antiproliferative activity against human HT-29 cells; type: functional, cell-based
[4] = Plasma concentration in mouse at 50 mg/kg, po after 1 hr; type: ADME, organism-based; parameters: dose 50 mg/kg, route oral; in short: as §1
[5] = Induction of oligomerization of tubulin
LoVo [6] = test: Anticancer activity against human LoVo cells xenografted mouse at 30 mg/kg, po administered 20 days measured on day 21 relative to control; type: functional
In short: (§2)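 Female athymic nu/nu mice were given 1×10^7 LoVo cells SC in the flank. Cells were cultured in RPMI with 10% FBS. At 90–120 mg tumour mass (day zero), mice were randomised 5 per group. Tumour mass was calculated as (length×width²)/2 every 7 days and expressed as relative growth versus day zero, treated versus control. Student t-test was run on log relative growth, with significance at p≤0.05.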

LoVo [7] = test: Anticancer activity against human LoVo cells xenografted mouse at 50 mg/kg, po administered 20 days measured on day 21 relative to control; type: functional; in short: as §2
[8] = Binding affinity to tubulin
In short: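 Binding was read by the fluorescence change of compound and tubulin tryptophan residues on binding, using unlabelled tubulin with intrinsic tryptophan fluorescence as reporter. KD was derived from this signal.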

CC(C)NC(=O)Nc1cccc(-c2ccnc3c(C(=O)c4cccs4)cnn23)c1
IC50 [1]: 89 nM

CC(C)(C)CCNc1cccc(-c2ccnc3c(C(=O)c4cccs4)cnn23)c1
IC50 [1]: 550 nM
IC50 (HCT-116): 4800 nM

CC(C)NC(=O)Nc1cc(-c2ccnc3c(C(=O)c4cccs4)cnn23)ccc1F
IC50 (SW-620): 12 nM
IC50 [1]: 41 nM
IC50 (HCT-116): 5300 nM
IC50 (DLD-1): 19 nM
concentration at 4 h [2]: 8 ng/mL
IC50 (LoVo [3]): 11 nM
IC50 (HT-29): 17 nM
concentration at 1 h [4]: 14 ng/mL

CCCCNC(=O)c1cccc(-c2ccnc3c(C(=O)c4cccs4)cnn23)c1
IC50 [1]: 340 nM
IC50 (HCT-116): 5300 nM

O=C(NC1CCCC1)c1cccc(-c2ccnc3c(C(=O)c4cccs4)cnn23)c1
IC50 [1]: 390 nM
IC50 (HCT-116): 6800 nM

CC(C)CNC(=O)c1cccc(-c2ccnc3c(C(=O)c4cccs4)cnn23)c1
IC50 (SW-620): 150 nM
IC50 [1]: 400 nM
IC50 (HCT-116): 5700 nM
IC50 (DLD-1): 60 nM
IC50 (LoVo [3]): 150 nM
IC50 (HT-29): 150 nM

CC(C)CC(=O)Nc1cncc(-c2ccnc3c(C(=O)c4cccs4)cnn23)c1
IC50 [1]: 7600 nM
IC50 (HCT-116): > 2600 nM

CC(CC(=O)Nc1cc(-c2ccnc3c(C(=O)c4cccs4)cnn23)ccc1F)C(F)(F)F (stereo unspecified)
IC50 [1]: 120 nM
IC50 (HCT-116): 2500 nM

Cc1ccc(-c2ccnc3c(C(=O)c4cccs4)cnn23)cc1NC(=O)CC(C)C
IC50 [1]: 1000 nM
IC50 (HCT-116): 9200 nM

COc1ccc(-c2ccnc3c(C(=O)c4cccs4)cnn23)cc1NC(=O)CC(C)C
IC50 [1]: 6400 nM
IC50 (HCT-116): 19000 nM

CC(C)CC(=O)Nc1cc(-c2ccnc3c(C(=O)c4cccs4)cnn23)ccc1F
IC50 (SW-620): 15 nM
IC50 [1]: 89 nM
IC50 (HCT-116): 3200 nM
Activity [5]: inactive
IC50 (DLD-1): 16 nM
concentration at 4 h [2]: 40 ng/mL
IC50 (LoVo [3]): 15 nM
IC50 (HT-29): 16 nM
T/C (LoVo [6]): 57%
T/C (LoVo [7]): 24%
concentration at 1 h [4]: 110 ng/mL
Kd [8]: 2500 nM

CC(C)CC(=O)Nc1ccc(-c2ccnc3c(C(=O)c4cccs4)cnn23)s1
IC50 (SW-620): 760 nM
IC50 [1]: 2000 nM
IC50 (HCT-116): > 20000 nM
IC50 (DLD-1): 620 nM
IC50 (LoVo [3]): 680 nM
IC50 (HT-29): 670 nM

C/C=C/CNc1cccc(-c2ccnc3c(C(=O)c4cccs4)cnn23)c1
IC50 [1]: 430 nM
IC50 (HCT-116): 3800 nM

CC(C)CCNc1cccc(-c2ccnc3c(C(=O)c4cccs4)cnn23)c1
IC50 (SW-620): 110 nM
IC50 [1]: 770 nM
IC50 (HCT-116): 5700 nM
IC50 (DLD-1): 120 nM
IC50 (LoVo [3]): 81 nM
IC50 (HT-29): 450 nM

CC(C)NC(=O)c1cccc(-c2ccnc3c(C(=O)c4cccs4)cnn23)c1
IC50 [1]: 680 nM
IC50 (HCT-116): > 13000 nM

CC(C)CC(=O)Nc1cc(-c2ccnc3c(C(=O)c4cccs4)cnn23)ccc1Cl
IC50 [1]: 430 nM
IC50 (HCT-116): 8800 nM

O=C(Nc1ccccc1)c1cccc(-c2ccnc3c(C(=O)c4cccs4)cnn23)c1
IC50 [1]: 310 nM
IC50 (HCT-116): 5100 nM

CC(C)CC(=O)Nc1cccc(-c2ccnc3c(C(=O)c4cccs4)cnn23)c1
IC50 [1]: 140 nM
Activity [5]: inactive
Kd [8]: 4300 nM

CC(C)CC(=O)Nc1cc(-c2ccnc3c(C(=O)c4cccs4)cnn23)cs1
IC50 [1]: 7800 nM
IC50 (HCT-116): > 20000 nM

CC(C)OC(=O)Nc1cccc(-c2ccnc3c(C(=O)c4cccs4)cnn23)c1
IC50 [1]: 51 nM

CC(C)(C)CC(=O)Nc1cc(-c2ccnc3c(C(=O)c4cccs4)cnn23)ccc1F
IC50 [1]: 190 nM
IC50 (HCT-116): 3700 nM

CC(C)CC(=O)Nc1ccc(Cl)c(-c2ccnc3c(C(=O)c4cccs4)cnn23)c1
IC50 [1]: 2800 nM
IC50 (HCT-116): 20000 nM
